Screening data (PubChem)
Hits are enriched below; roughly 3.1% of the tested compounds scored in any of these assays.
KCNQ1 inh: inhibitors of human KCNQ1 potassium channel | B-score at 10 µM | CHO-K1 KCNQ1, FluxOR thallium flux fluorescence; hits give high values | 310,000 tested, 1.3% active;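 active = compounds whose thallium flux B-score, printed positive for inhibition, exceeds three library SD while starting fluorescence stays within three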;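 note: channel opened by potassium depolarization with thallium stimulus after 20 min compound exposure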
KCNQ1 pot: human KCNQ1 channel potentiation or activation | CHO-K1 KCNQ1, thallium flux FluxOR fluorescence; hits give high values | P51787 | 310,000 tested, 0.35% active | B-score at 10 µM;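 active = fluorescence ratio B-score, a plate-corrected score, at least three library SD, with initial intensity B-score within 5 SD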
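Material: CHO-K1 cells stably expressing KCNQ1. Medium: assay buffer for compound exposure, DMSO matched across wells. Reagent: K+/Tl+ depolarizing stimulus. Compound dosing: single-concentration screen. Times: 37 °C overnight plating, 90-min dark dye load, 20-min compound pretreatment. Technique: FluxOR Tl+ flux fluorescence.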
KCNK3 inh: human KCNK3 channel inhibition, primary screen. O14649. CHO-KCNK3 thallium flux, FluxOR fluorescence; hits give low values. B-score at 10 µM. 340,000 tested, 0.84% active;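 active = B-score under library mean minus 4 SD, starting fluorescence ratio at most library mean plus 5 SD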;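 note: more negative B-score means stronger inhibition of thallium flux through KCNK3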
Target sequence (O14649 whole entry, looked up): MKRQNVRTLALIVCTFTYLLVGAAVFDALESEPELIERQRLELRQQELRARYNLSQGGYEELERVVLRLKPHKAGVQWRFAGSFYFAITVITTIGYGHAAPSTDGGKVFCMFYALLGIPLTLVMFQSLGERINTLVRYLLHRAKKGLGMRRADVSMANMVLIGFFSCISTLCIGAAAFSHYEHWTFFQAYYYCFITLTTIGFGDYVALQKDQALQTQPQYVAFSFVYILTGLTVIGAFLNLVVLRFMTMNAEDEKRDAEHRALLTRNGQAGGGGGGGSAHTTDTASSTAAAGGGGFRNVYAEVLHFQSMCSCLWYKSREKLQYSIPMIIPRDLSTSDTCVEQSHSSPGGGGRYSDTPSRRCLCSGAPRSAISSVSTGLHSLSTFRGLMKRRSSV
KCNK9 inh: inhibitors of human KCNK9 two-pore domain potassium channel. HEK293 KCNK9, FluxOR thallium flux fluorescence; hits give low values. AID 488922. B-score at 10 µM. 310,000 tested, 1.2% active. Q9NPC2;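 active = ratio B-score over 3 SD below the library mean, with starting fluorescence within 5 SD of its mean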;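 note: negative B-score means less thallium flux so channel inhibition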
hERG rescue: compounds protecting human hERG from proarrhythmic drug block | activation (rescue from dofetilide block), less the hit threshold, % at 10 µM | AID 1511 | 310,000 tested, 0.51% active | CHO-hERG, FluxOR thallium flux, dofetilide IC70 present;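 active = activation above the mean of controls blocked by dofetilide plus 5 SD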;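 note: thallium influx through hERG after potassium depolarization seen as dye fluorescence rise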
KCNK9 inh conf: human KCNK9 inhibitor confirmation; HEK293 KCNK9 cells, FluxOR thallium flux fluorescence; AID 492992; 4,900 tested, 43% active; shares compounds with KCNK9 inh; inhibition, % at 10 µM;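 active = thallium signal inhibited by more than 5 SD of the compound-free buffer control wells, on both duplicate plates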
Kir2-1 spec: selectivity of KCNK9 modulators against mouse Kir2.1; shares compounds with KCNK9 inh; Kir2.1 cells, FluxOR thallium flux fluorescence; inhibition, % at 10 µM; 4,900 tested, 4% active;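 active = thallium signal drop more than 5 SD beyond the mean of the no-compound control wells, seen in both duplicate plates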;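 note: signal is fluorescence rise after thallium addition divided by baseline fluorescence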
HEK293 Tl ctr: second check of KCNK9 modulator effects in non-induced HEK293 cells | shares compounds with KCNK9 inh | FluxOR thallium flux | inhibition, % at 10 µM | 4,900 tested, 40% active | AID 492997;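 active = thallium signal drop beyond 5 SD of the untreated control mean, on both duplicate plates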
Each line names hits and unclear results; the compound was inactive in the other large screens (follow-up assays come after a bar, where shown).

N#CC(c1ccccc1O)N1N=C(c2ccccc2)CC1c1ccccc1 (configuration not stated)	KCNQ1 inh 12, KCNK9 inh -10.5 | KCNK9 inh conf 40.5% | Kir2-1 spec inactive | HEK293 Tl ctr 47.0%
CCCn1c(=O)c2[nH]c(-c3ccc(OCC(=O)Nc4ccc(C#N)cc4)cc3)nc2n(CCC)c1=O	none (no result: KCNQ1 inh, KCNQ1 pot, KCNK9 inh, hERG rescue)
Cc1ccccc1C(=O)NC(=S)NCCC1=CCCCC1	none | KCNK9 inh conf inactive | Kir2-1 spec inactive | HEK293 Tl ctr inactive
Cc1cc(OCC(=O)N(C(C)C)C(C)C)ccc1Cl	hERG rescue 5.0 | KCNK9 inh conf inactive | Kir2-1 spec inactive | HEK293 Tl ctr inactive
CC1CC(C)CN(c2ncc3c(n2)CC(c2ccccc2Cl)CC3=O)C1 (configuration not stated)	none
COc1nc2ccccc2nc1N1CCN(Cc2ccc3c(c2)OCO3)CC1	none
COc1cc(CN2CCc3c([nH]c4ccccc34)C2)cc(OC)c1	KCNK9 inh -8.1 | KCNK9 inh conf 39% | Kir2-1 spec inactive | HEK293 Tl ctr inactive
